From ChEMBL document CHEMBL4813921, “Optimization of WZ4003 as NUAK inhibitors against human colorectal cancer” (Eur J Med Chem, 2021)
Activity calls are given as the source filed them. No cut-off for these calls is given here.

What was measured:
[1] = target: T1, NUAK family SNF1-like kinase 1 (Homo sapiens) (UniProt O60285); assay: Inhibition of NUAK1 (unknown origin) at 10 uM using CHKtide as substrate in presence of ATP measured after 60 mins by ADP-Glo assay
T1 sequence (whole entry): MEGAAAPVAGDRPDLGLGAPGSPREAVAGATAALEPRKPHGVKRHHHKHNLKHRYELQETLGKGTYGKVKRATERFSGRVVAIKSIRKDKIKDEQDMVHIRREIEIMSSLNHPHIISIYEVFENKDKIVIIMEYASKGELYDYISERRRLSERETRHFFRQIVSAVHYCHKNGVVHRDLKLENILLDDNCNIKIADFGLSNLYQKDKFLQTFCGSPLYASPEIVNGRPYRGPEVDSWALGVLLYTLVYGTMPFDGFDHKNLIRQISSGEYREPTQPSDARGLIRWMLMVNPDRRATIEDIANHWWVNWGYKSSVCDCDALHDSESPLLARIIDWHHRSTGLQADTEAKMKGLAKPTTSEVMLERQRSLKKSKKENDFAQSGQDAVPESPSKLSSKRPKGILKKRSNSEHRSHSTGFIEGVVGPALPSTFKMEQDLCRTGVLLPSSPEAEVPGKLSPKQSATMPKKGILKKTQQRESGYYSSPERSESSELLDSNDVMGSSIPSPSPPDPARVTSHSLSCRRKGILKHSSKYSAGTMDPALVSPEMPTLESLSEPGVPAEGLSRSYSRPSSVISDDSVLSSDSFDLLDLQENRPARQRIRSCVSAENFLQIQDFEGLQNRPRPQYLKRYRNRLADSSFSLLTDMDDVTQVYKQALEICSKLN

[2] = target: T2, NUAK family SNF1-like kinase 2 (Homo sapiens) (UniProt Q9H093); assay: Inhibition of NUAK2 (unknown origin) at 10 uM using CHKtide as substrate in presence of ATP measured after 60 mins by ADP-Glo assay
T2 sequence (whole entry): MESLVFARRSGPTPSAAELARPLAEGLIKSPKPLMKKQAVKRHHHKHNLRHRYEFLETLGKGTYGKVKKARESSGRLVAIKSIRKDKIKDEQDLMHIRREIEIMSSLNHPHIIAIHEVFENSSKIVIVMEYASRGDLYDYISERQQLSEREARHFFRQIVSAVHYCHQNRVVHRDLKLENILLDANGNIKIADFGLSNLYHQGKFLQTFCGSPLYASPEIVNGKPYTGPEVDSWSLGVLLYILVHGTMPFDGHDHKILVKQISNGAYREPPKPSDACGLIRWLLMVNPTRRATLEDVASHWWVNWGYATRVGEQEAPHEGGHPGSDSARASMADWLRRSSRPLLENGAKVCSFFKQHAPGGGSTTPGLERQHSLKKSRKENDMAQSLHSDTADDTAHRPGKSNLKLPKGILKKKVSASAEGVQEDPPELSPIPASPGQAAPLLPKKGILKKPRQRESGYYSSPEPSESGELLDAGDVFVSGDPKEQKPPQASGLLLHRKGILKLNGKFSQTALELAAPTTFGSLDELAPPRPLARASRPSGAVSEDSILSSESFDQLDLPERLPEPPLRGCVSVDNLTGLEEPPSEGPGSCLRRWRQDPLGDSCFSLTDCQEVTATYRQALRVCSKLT

U2OS [3] = assay: Antiproliferative activity against human U2OS cells assessed as reduction in cell viability at 10 uM measured after 1 to 5 days by MTT assay; format: functional; conditions: time 1-5 day
In short: (§1)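 MTT viability read daily over 1–5 days of exposure to 10 μM compound; mean ± SD, n = 3.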

HCT-116 [4] = assay: Antiproliferative activity against human HCT-116 cells assessed as reduction in cell viability at 10 uM measured after 1 to 5 days by MTT assay relative to control; format: functional, cell-based; conditions: time 1-5 day; in short: as §1
SW480 [5] = assay: Antiproliferative activity against human SW480 cells assessed as reduction in cell viability at 10 uM measured after 1 to 5 days by MTT assay relative to control; format: functional, cell-based; conditions: time 1-5 day; in short: as §1
U2OS [6] = assay: Antiproliferative activity against human U2OS cells at 2.5 to 10 uM measured after 48 hrs by EdU staining based assay; format: functional, cell-based; conditions: dose 2.5-10 µM
In short: (§2)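 Cells exposed to a range of compound concentrations for 48 h, then EdU click-chemistry staining with DAPI counterstain. Confocal high-content imaging; DAPI-positive nuclei counted as total and EdU-positive as proliferating.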

HCT-116 [7] = assay: Antiproliferative activity against human HCT-116 cells at 2.5 to 10 uM measured after 48 hrs by EdU staining based assay; format: functional, cell-based; conditions: dose 2.5-10 µM; in short: as §2
SW480 [8] = assay: Antiproliferative activity against human SW480 cells at 2.5 to 10 uM measured after 48 hrs by EdU staining based assay; format: functional, cell-based; conditions: dose 2.5-10 µM; in short: as §2
U2OS [9] = assay: Induction of apoptosis in human U2OS cells assessed as viable cells at 10 uM measured after 48 hrs by Annexin V-FITC/PI staining based flow cytometry method (reference value: 95.5%); format: functional; conditions: read-out: Activity
U2OS [10] = assay: Induction of apoptosis in human U2OS cells assessed as early apoptotic cells at 10 uM measured after 48 hrs by Annexin V-FITC/PI staining based flow cytometry method (reference value: 2.8%); format: functional
U2OS [11] = assay: Induction of apoptosis in human U2OS cells assessed as late apoptotic cells at 10 uM measured after 48 hrs by Annexin V-FITC/PI staining based flow cytometry method (reference value: 1.3%); format: functional
U2OS [12] = assay: Induction of apoptosis in human U2OS cells assessed as necrotic cells at 10 uM measured after 48 hrs by Annexin V-FITC/PI staining based flow cytometry method (reference value: 0.4%); format: functional
HCT-116 [13] = assay: Induction of apoptosis in human HCT-116 cells assessed as viable cells at 10 uM measured after 48 hrs by Annexin V-FITC/PI staining based flow cytometry method (reference value: 95.4%); format: functional; conditions: read-out: Activity
HCT-116 [14] = assay: Induction of apoptosis in human HCT-116 cells assessed as early apoptotic cells at 10 uM measured after 48 hrs by Annexin V-FITC/PI staining based flow cytometry method (reference value: 0.8%); format: functional
HCT-116 [15] = assay: Induction of apoptosis in human HCT-116 cells assessed as late apoptotic cells at 10 uM measured after 48 hrs by Annexin V-FITC/PI staining based flow cytometry method (reference value: 1.6%); format: functional
HCT-116 [16] = assay: Induction of apoptosis in human HCT-116 cells assessed as necrotic cells at 10 uM measured after 48 hrs by Annexin V-FITC/PI staining based flow cytometry method (reference value: 2.2%); format: functional
SW480 [17] = assay: Induction of apoptosis in human SW480 cells assessed as viable cells at 10 uM measured after 48 hrs by Annexin V-FITC/PI staining based flow cytometry method (reference value: 93.2%); format: functional; conditions: read-out: Activity
SW480 [18] = assay: Induction of apoptosis in human SW480 cells assessed as early apoptotic cells at 10 uM measured after 48 hrs by Annexin V-FITC/PI staining based flow cytometry method (reference value: 2.6%); format: functional
SW480 [19] = assay: Induction of apoptosis in human SW480 cells assessed as late apoptotic cells at 10 uM measured after 48 hrs by Annexin V-FITC/PI staining based flow cytometry method (reference value: 2.8%); format: functional
SW480 [20] = assay: Induction of apoptosis in human SW480 cells assessed as necrotic cells at 10 uM measured after 48 hrs by Annexin V-FITC/PI staining based flow cytometry method (reference value: 1.4%); format: functional

CCC(=O)Nc1cccc(Oc2nc(Nc3ccc(N4CCN(C)CC4)cc3OC)ncc2Cl)c1 gave an inhibition [1] of 85.8%, an inhibition [2] of 84.8% and an inhibition at 10 µM (U2OS [3]) of 47.3%. The Activity (HCT-116 [4]) was “Active”, the Activity (SW480 [5]) was “Active” and the Activity (U2OS [6]) was “Active”. The Activity (HCT-116 [7]) was “Active”, the Activity (SW480 [8]) was “Active” and the viability at 10 µM (U2OS [9]) was 90.8%. For the same compound, the Activity (U2OS [10]) was 6.2%, the Activity (U2OS [11]) was 2.6% and the Activity (U2OS [12]) was 0.4%. The viability at 10 µM (HCT-116 [13]) was 80.2%, the Activity (HCT-116 [14]) was 2.9% and the Activity (HCT-116 [15]) was 13.7%. The Activity (HCT-116 [16]) was 3.2%, the viability at 10 µM (SW480 [17]) was 94.5% and the Activity (SW480 [18]) was 2%. It also gave an Activity (SW480 [19]) of 2.7% and an Activity (SW480 [20]) of 0.8%.

CCC(=O)Nc1cccc(Oc2nc(Nc3ccc(N(C)C)cc3OC)ncc2Cl)c1 showed an inhibition [1] of 80.6%, an inhibition [2] of 15% and an inhibition at 10 µM (U2OS [3]) of 4.83%.

CCC(=O)Nc1cccc(Oc2nc(Nc3ccc(N(CC)CC)cc3)ncc2Cl)c1 was tested, and the inhibition [1] was 54.4%, the inhibition [2] was 21.2% and the inhibition at 10 µM (U2OS [3]) was 38.8%.

For CCC(=O)Nc1cccc(Oc2nc(Nc3ccc(N4CCCC4)cc3)ncc2Cl)c1, the inhibition [1] was “inactive”, the inhibition [2] was “inactive” and the inhibition at 10 µM (U2OS [3]) was 38.5%.

With CCC(=O)Nc1cccc(Oc2nc(Nc3ccc(N4CCCCC4)cc3OC)ncc2Cl)c1 the inhibition [1] was 13.9%, the inhibition [2] was “inactive” and the inhibition at 10 µM (U2OS [3]) was 12.9%.

CCC(=O)Nc1cccc(Oc2nc(Nc3ccc(N4CCOCC4)cc3OC)ncc2Cl)c1 showed an inhibition [1] of 65.6%, an inhibition [2] of 8.45% and an inhibition at 10 µM (U2OS [3]) of 9.7%.

With CCCN(CCC)c1ccc(Nc2ncc(Cl)c(Oc3cccc(NC(=O)CC)c3)n2)c(OC)c1 the inhibition [1] was “inactive”, the inhibition [2] was “inactive” and the inhibition at 10 µM (U2OS [3]) was 33.8%.

CCC(=O)Nc1cccc(Oc2nc(Nc3ccc(N4CCC(OC)CC4)cc3)ncc2Cl)c1 showed an inhibition [1] of 86.5%, an inhibition [2] of 53.4% and an inhibition at 10 µM (U2OS [3]) of 48.7%.

CCC(=O)Nc1cccc(Oc2nc(Nc3ccc(N4CCC(C)CC4)cc3)ncc2Cl)c1 gave an inhibition [1] of 13.4%, an inhibition [2] of 24.8% and an inhibition at 10 µM (U2OS [3]) of 44.2%.

CCCN(CCC)c1ccc(Nc2ncc(Cl)c(Oc3cccc(NC(=O)CC)c3)n2)cc1 was tested, and the inhibition [1] was 9.3%, the inhibition [2] was “inactive” and the inhibition at 10 µM (U2OS [3]) was 23.9%.

For CCC(=O)Nc1cccc(Oc2nc(Nc3ccc(N4CCC(OC)CC4)cc3OC)ncc2Cl)c1, the inhibition [1] was 5.08%, the inhibition [2] was “inactive” and the inhibition at 10 µM (U2OS [3]) was 10.8%.

With CCC(=O)Nc1cccc(Oc2nc(Nc3ccc(N4CCC(C)CC4)cc3OC)ncc2Cl)c1 the inhibition [1] was 9.2%, the inhibition [2] was “inactive” and the inhibition at 10 µM (U2OS [3]) was 20.9%.

Work on Cc1nc(Nc2cnn(C3CCNCC3)c2)nc2c1N(C)C(=O)c1cc3ccccc3cc1N2C yielded an inhibition [1] of 78.3%, an inhibition [2] of 15.6% and an inhibition at 10 µM (U2OS [3]) of 38.6%.

In the case of CCC(=O)Nc1cccc(Oc2nc(Nc3ccc(N(CC)CC)cc3OC)ncc2Cl)c1, the inhibition [1] was 10.8%, the inhibition [2] was “inactive” and the inhibition at 10 µM (U2OS [3]) was 8.69%.

CCC(=O)Nc1cccc(Oc2nc(Nc3ccc(N(C)C)cc3)ncc2Cl)c1 showed an inhibition [1] of 72.6%, an inhibition [2] of 31.7% and an inhibition at 10 µM (U2OS [3]) of 60.3%.

Compound CCC(=O)Nc1cccc(Oc2nc(Nc3ccc(N4CCOCC4)cc3)ncc2Cl)c1 has an inhibition [1] of 70.9%, an inhibition [2] of 43.5% and an inhibition at 10 µM (U2OS [3]) of 61.3%.

In the case of CCC(=O)Nc1cccc(Oc2nc(Nc3ccc(N4CCCCC4)cc3)ncc2Cl)c1, the inhibition [1] was 86%, the inhibition [2] was 72.3% and the inhibition at 10 µM (U2OS [3]) was 48.4%.

For CCC(=O)Nc1cccc(Oc2ccnc(Nc3ccc(N4CCN(C)CC4)cc3)n2)c1, the inhibition [1] was 85.6%, the inhibition [2] was 48.8% and the inhibition at 10 µM (U2OS [3]) was 24%.

CCC(=O)Nc1cccc(Oc2nc(Nc3ccc(N4CCN(C)CC4)cc3Cl)ncc2Cl)c1 was tested, and the inhibition [1] was 71.5%, the inhibition [2] was 69.1% and the inhibition at 10 µM (U2OS [3]) was 34.8%.

CCC(=O)Nc1cccc(Oc2nc(Nc3ccc(N4CCCC4)cc3OC)ncc2Cl)c1 was tested, and the inhibition [1] was 25.8%, the inhibition [2] was “inactive” and the inhibition at 10 µM (U2OS [3]) was 18.5%.
